{"data": "Results pooled from the literature", "target": "Mitogen-activated protein kinase kinase kinase kinase 5 (MAP4K5, Homo sapiens, UniProt Q9Y4K4)", "note": "Compare with care: the assays were run in different laboratories."}
{"SMILES": "Cc1cc(C)c(-n2ccn3nc(-c4cccnc4)cc23)cc1NC(=O)c1cc(C#N)cc(S(F)(F)(F)(F)F)c1", "read-out": "cell-free assay", "method": "competition with immobilised ligand", "concentration": "0.1 µM", "quantity": "remaining binding", "value": "83.4%"}
{"SMILES": "CN(C)c1nccc(-c2cnc3ncccn23)n1", "read-out": "binding", "concentration": "1 µM", "quantity": "remaining binding", "value": "100%"}
{"SMILES": "Cc1sc(C(=O)NC2COC2)cc1-n1cc(NC(=O)Nc2c(F)cccc2Cl)cn1", "read-out": "enzyme activity", "mode": "inhibitor", "concentration": "10 µM", "quantity": "remaining activity", "value": "98.4%"}
{"SMILES": "CCCOc1ccc([C@@H]2[C@@H](C(=O)O)[C@H](c3ccc4c(c3)OCO4)CN2CC(=O)Nc2c(CC)cccc2CC)cc1", "read-out": "cell-free assay", "method": "competition with immobilised ligand", "concentration": "1 µM", "quantity": "remaining binding", "value": "95%"}
{"SMILES": "CC(C)(C)c1nc2c(s1)c1nc(N)ncc1c1ccc(NS(=O)(=O)c3c(F)cccc3F)c(F)c12", "read-out": "enzyme activity", "mode": "inhibitor", "method": "radiometric", "concentration": "1 µM", "quantity": "remaining activity", "value": "87%"}
{"SMILES": "FC(F)(F)Oc1cccc(-c2cnc3ccc(-c4ccncc4)nn23)c1", "read-out": "enzyme activity", "mode": "inhibitor", "method": "radiometric", "concentration": "1 µM", "quantity": "activity vs control", "value": "110%"}
{"SMILES": "CS(=O)(=O)c1cc(C2(NC(=O)c3cncc4c3cnn4-c3ccc(F)cc3)CC2)ccn1", "read-out": "cell-free assay", "method": "competition with immobilised ligand", "concentration": "1 µM", "quantity": "remaining binding", "value": "98%"}
{"SMILES": "COc1cc(Cl)c(C(=O)N[C@@H](CN[C@H]2CC[C@@H](N)CC2)Cc2ccc(C#N)cc2)cc1-c1ccc(CN[C@H](C)c2ccc(C)cc2)o1", "read-out": "enzyme activity", "mode": "inhibitor", "concentration": "1 µM", "quantity": "remaining activity", "value": "113%"}
{"SMILES": "Cc1cc(NC(=O)c2cccc(S(F)(F)(F)(F)F)c2)cc(-n2ccn3nc(-c4cccnc4)cc23)c1", "read-out": "cell-free assay", "method": "competition with immobilised ligand", "concentration": "1 µM", "quantity": "remaining binding", "value": "100%"}
{"SMILES": "COc1ccc(COc2ccc(Cc3cnc(N)nc3N)cc2OC)cc1", "read-out": "cell-free assay", "concentration": "0.5 µM", "quantity": "remaining signal", "value": "97.4%"}
{"SMILES": "CNC(=O)Nc1ccc2c(c1)CC[C@@]21OC(=O)N(CC(=O)N(Cc2ccc(F)cc2)[C@@H](C)C(F)(F)F)C1=O", "read-out": "cell-free assay", "method": "competition with immobilised ligand", "concentration": "1 µM", "quantity": "remaining binding", "value": "88%"}
{"SMILES": "O=C1NC(=O)c2cc(Nc3ccc(F)cc3)c(Nc3ccc(F)cc3)cc21", "read-out": "cell-free assay", "concentration": "0.5 µM", "quantity": "remaining signal", "value": "89.5%"}
{"SMILES": "CNC(=O)c1cc2c(Oc3ccc(NC(=O)C4(C(=O)Nc5ccc(F)cc5)CC4)cc3)ccnc2cc1OC", "read-out": "enzyme activity", "mode": "inhibitor", "method": "radiometric", "concentration": "1 µM", "quantity": "inhibition", "value": "89%"}
{"SMILES": "O=C1Nc2ccc(Cl)cc2C1=Cc1cc(Cl)c(O)c(Cl)c1", "read-out": "cell-free assay", "concentration": "0.5 µM", "quantity": "remaining signal", "value": "75.9%"}
{"SMILES": "CCN1CCN(Cc2ccc(NC(=O)c3ccc(C)c(Oc4ccnc5[nH]ccc45)c3)cc2C(F)(F)F)CC1", "read-out": "target engagement in cells", "mode": "inhibitor", "method": "chemoproteomics", "cell line": "A-375", "concentration": "0.5 µM", "quantity": "inhibition", "value": "-0.264%"}
{"SMILES": "COc1cc2ncnc(Nc3ccc(Oc4ccccc4)c(C)c3C)c2cc1OC", "read-out": "enzyme activity", "mode": "inhibitor", "concentration": "1 µM", "quantity": "inhibition", "value": "-2%"}
{"SMILES": "COCCOc1nc(-c2ccc(Cl)nc2)nc2c1CN(C(=O)c1ncn3ccccc13)CC2", "read-out": "cell-free assay", "method": "competition with immobilised ligand", "concentration": "0.1 µM", "quantity": "remaining binding", "value": "91%"}
{"SMILES": "Cc1ccc(C(=O)NCc2ccsc2)cc1C#Cc1cn(C(C)C)c2ncnc(N)c12", "read-out": "enzyme activity", "mode": "inhibitor", "concentration": "1 µM", "quantity": "activity vs control", "value": "7%"}
